{
  "source": "ChEMBL document CHEMBL5705905",
  "about": "“Pharmacological targeting of kinases MST1 and MST2 augments tissue repair and regeneration” (Sci Transl Med, 2016)",
  "key": {"[1]": {"molecular_target": "Serine/threonine-protein kinase RIO1 (Homo sapiens) (UniProt Q9BRS2)", "assay": "Inhibition of RIOK1 (unknown origin) assessed as remaining activity at 1 uM by Kinome scan method relative to control"}, "[2]": {"molecular_target": "Bone morphogenetic protein receptor type-2 (Homo sapiens) (UniProt Q13873)", "sequence (Q13873 whole entry)": "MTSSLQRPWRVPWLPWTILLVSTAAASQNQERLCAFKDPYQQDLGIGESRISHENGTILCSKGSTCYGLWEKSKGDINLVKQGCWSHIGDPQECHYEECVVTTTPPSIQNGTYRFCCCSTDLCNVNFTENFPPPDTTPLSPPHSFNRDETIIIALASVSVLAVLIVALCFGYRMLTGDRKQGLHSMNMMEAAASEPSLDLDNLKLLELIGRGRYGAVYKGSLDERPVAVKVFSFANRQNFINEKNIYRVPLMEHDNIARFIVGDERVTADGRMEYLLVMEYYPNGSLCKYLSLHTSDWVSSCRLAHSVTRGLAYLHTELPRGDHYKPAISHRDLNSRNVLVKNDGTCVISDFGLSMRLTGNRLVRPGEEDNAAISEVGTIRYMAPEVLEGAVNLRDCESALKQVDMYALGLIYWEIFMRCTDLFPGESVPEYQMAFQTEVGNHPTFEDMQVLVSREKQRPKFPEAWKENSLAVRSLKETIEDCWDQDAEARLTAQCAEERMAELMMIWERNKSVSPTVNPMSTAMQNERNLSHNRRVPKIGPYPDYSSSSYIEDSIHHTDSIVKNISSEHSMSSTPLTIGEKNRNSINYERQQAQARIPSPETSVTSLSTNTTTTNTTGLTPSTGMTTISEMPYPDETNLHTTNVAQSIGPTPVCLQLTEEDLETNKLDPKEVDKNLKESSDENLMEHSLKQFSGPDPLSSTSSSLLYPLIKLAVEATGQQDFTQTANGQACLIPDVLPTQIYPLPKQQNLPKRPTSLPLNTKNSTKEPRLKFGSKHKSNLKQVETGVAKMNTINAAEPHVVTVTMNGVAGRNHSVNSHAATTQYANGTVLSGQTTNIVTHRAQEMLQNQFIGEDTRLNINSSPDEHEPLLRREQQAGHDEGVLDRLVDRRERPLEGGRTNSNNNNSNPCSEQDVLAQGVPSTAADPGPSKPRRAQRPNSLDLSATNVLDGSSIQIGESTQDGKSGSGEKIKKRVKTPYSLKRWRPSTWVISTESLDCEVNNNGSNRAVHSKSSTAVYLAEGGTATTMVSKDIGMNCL", "assay": "Inhibition of BMPR2 (unknown origin) assessed as remaining activity at 1 uM by Kinome scan method relative to control", "procedure,_shortened": "(§1)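 Active-site-dependent competition-binding (KINOMEscan) panel of 468 kinases, test compound at 1 μM (from a 10 mM DMSO stock). Read-out is ctrl% = (test signal − positive control signal)/(negative control signal − positive control signal) × 100. DMSO is the negative control (100%) and a control compound is the positive control (0%). Lower ctrl% means tighter binding.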"}, "[3]": {"molecular_target": "Ribosomal protein S6 kinase alpha-3 (Homo sapiens) (UniProt P51812)", "assay": "Inhibition of N-terminal kinase domain RSK2 (unknown origin) assessed as remaining activity at 1 uM by Kinome scan method relative to control"}, "[4]": {"molecular_target": "Serine/threonine-protein kinase ULK3 (Homo sapiens) (UniProt Q6PHR2)", "assay": "Inhibition of ULK3 (unknown origin) assessed as remaining activity at 1 uM by Kinome scan method relative to control"}, "[5]": {"molecular_target": "Mitogen-activated protein kinase kinase kinase 15 (Homo sapiens) (UniProt Q6ZN16)", "assay": "Inhibition of MAP3K15 (unknown origin) assessed as remaining activity at 1 uM by Kinome scan method relative to control"}, "[6]": {"molecular_target": "Ribosomal protein S6 kinase alpha-4 (Homo sapiens) (UniProt O75676)", "assay": "Inhibition of C-terminal kinase domain RPS6KA4 (unknown origin) assessed as remaining activity at 1 uM by Kinome scan method relative to control", "procedure,_shortened": "as §1"}, "[7]": {"molecular_target": "Non-receptor tyrosine-protein kinase TYK2 (Homo sapiens, UniProt P29597)", "assay": "Binding affinity to TYK2 JH1domain-catalytic (unknown origin) assessed as dissociation constant"}, "[8]": {"molecular_target": "Serine/threonine-protein kinase 38-like (Homo sapiens) (UniProt Q9Y2H1)", "assay": "Inhibition of NDR2 (unknown origin) assessed as remaining activity at 1 uM by Kinome scan method relative to control"}, "[9]": {"molecular_target": "Dual specificity mitogen-activated protein kinase kinase 7 (Homo sapiens) (UniProt O14733)", "sequence (O14733 whole entry)": "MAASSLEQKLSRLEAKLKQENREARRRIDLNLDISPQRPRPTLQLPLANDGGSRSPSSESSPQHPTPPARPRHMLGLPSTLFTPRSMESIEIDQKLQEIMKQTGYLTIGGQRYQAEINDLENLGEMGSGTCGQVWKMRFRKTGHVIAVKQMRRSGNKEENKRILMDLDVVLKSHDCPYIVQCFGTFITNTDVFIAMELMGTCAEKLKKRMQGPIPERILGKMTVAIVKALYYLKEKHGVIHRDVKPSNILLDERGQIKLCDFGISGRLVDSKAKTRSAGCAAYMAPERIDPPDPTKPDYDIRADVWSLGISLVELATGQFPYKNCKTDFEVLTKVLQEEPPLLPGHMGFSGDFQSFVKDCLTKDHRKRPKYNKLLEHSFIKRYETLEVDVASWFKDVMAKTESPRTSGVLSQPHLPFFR", "assay": "Inhibition of MKK7 (unknown origin) assessed as remaining activity at 1 uM by Kinome scan method relative to control"}, "[10]": {"molecular_target": "Cyclin-dependent kinase 9 (Homo sapiens) (UniProt P50750)", "assay": "Inhibition of CDK9 (unknown origin) assessed as remaining activity at 1 uM by Kinome scan method relative to control", "procedure,_shortened": "(§2)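 Active-site-dependent competition-binding profiling (KINOMEscan) at 1 μM against a 468-kinase panel; compound supplied from a 10 mM DMSO stock. Read-out is ctrl% = (test signal − positive control signal)/(negative control signal − positive control signal) × 100. DMSO is the negative control (100%) and a control compound the positive control (0%). Lower ctrl% means tighter binding.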"}, "[11]": {"molecular_target": "Tyrosine-protein kinase Fes/Fps (Homo sapiens) (UniProt P07332)", "assay": "Inhibition of FES (unknown origin) assessed as remaining activity at 1 uM by Kinome scan method relative to control"}, "[12]": {"molecular_target": "Mitogen-activated protein kinase 7 (Homo sapiens) (UniProt Q13164)", "assay": "Inhibition of ERK5 (unknown origin) assessed as remaining activity at 1 uM by Kinome scan method relative to control"}, "[13]": {"molecular_target": "Mitogen-activated protein kinase 3 (Homo sapiens) (UniProt P27361)", "assay": "Inhibition of ERK1 (unknown origin) assessed as remaining activity at 1 uM by Kinome scan method relative to control"}, "[14]": {"molecular_target": "Phosphatidylinositol 4-phosphate 5-kinase type-1 gamma (Homo sapiens, UniProt O60331)", "assay": "Binding affinity to PIP5K1C (unknown origin) assessed as dissociation constant"}, "[15]": {"molecular_target": "Mitogen-activated protein kinase kinase kinase 2 (Homo sapiens, UniProt Q9Y2U5)", "sequence (Q9Y2U5 whole entry)": "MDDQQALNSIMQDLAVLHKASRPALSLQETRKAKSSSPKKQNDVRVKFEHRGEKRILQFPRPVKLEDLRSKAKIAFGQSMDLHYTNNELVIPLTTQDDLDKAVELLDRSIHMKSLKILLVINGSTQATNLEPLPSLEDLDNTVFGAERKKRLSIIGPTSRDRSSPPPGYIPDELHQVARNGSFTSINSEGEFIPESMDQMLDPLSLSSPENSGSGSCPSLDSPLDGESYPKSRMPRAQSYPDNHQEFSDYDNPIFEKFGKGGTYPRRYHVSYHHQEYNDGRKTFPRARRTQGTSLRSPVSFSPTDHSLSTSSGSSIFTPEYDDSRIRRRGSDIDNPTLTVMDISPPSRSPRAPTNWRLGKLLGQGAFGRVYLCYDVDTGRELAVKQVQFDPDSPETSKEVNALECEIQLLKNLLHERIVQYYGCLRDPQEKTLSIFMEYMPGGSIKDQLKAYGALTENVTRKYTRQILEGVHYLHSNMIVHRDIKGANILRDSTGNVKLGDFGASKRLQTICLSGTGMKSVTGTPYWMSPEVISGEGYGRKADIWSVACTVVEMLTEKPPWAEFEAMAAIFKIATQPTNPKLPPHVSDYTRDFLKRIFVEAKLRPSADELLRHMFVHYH", "assay": "Binding affinity to MAP3K2 (unknown origin) assessed as dissociation constant"}, "[16]": {"molecular_target": "Dual specificity protein kinase CLK4 (Homo sapiens) (UniProt Q9HAZ1)", "assay": "Inhibition of CLK4 (unknown origin) assessed as remaining activity at 1 uM by Kinome scan method relative to control", "procedure,_shortened": "as §2"}, "[17]": {"molecular_target": "Mitogen-activated protein kinase kinase kinase 9 (Homo sapiens) (UniProt P80192)", "sequence (P80192 whole entry, looked up)": "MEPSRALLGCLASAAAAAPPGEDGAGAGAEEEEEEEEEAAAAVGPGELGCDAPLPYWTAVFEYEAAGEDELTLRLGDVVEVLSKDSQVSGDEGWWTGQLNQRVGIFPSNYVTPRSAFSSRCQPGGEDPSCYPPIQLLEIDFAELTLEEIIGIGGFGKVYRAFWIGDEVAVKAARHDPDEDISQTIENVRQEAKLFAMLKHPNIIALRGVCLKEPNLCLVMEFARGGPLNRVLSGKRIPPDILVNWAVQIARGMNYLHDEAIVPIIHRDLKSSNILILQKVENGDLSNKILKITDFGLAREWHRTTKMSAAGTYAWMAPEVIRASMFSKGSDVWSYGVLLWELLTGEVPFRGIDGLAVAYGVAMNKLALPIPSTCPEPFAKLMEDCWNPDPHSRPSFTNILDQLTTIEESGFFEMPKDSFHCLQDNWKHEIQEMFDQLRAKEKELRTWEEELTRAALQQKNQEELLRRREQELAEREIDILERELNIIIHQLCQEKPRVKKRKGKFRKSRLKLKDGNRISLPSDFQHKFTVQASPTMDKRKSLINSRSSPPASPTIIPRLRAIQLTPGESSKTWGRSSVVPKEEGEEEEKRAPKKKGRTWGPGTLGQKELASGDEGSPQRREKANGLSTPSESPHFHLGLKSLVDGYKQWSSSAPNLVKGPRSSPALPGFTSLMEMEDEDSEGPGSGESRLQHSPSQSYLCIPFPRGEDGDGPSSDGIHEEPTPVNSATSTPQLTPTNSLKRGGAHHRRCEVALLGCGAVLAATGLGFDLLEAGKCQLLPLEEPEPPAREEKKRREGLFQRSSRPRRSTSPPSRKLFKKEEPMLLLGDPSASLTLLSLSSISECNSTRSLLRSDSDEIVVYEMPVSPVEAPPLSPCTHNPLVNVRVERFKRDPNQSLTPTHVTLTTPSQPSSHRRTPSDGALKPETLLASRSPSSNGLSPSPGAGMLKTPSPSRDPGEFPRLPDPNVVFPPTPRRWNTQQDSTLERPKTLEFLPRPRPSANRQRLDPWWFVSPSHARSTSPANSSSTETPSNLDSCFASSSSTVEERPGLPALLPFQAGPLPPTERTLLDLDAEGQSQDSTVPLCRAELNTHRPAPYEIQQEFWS", "assay": "Inhibition of MLK1 (unknown origin) assessed as remaining activity at 1 uM by Kinome scan method relative to control"}, "[18]": {"tested_on": "Mast/stem cell growth factor receptor Kit (Homo sapiens), P10721 [A829P]", "sequence (P10721 whole entry A829P)": "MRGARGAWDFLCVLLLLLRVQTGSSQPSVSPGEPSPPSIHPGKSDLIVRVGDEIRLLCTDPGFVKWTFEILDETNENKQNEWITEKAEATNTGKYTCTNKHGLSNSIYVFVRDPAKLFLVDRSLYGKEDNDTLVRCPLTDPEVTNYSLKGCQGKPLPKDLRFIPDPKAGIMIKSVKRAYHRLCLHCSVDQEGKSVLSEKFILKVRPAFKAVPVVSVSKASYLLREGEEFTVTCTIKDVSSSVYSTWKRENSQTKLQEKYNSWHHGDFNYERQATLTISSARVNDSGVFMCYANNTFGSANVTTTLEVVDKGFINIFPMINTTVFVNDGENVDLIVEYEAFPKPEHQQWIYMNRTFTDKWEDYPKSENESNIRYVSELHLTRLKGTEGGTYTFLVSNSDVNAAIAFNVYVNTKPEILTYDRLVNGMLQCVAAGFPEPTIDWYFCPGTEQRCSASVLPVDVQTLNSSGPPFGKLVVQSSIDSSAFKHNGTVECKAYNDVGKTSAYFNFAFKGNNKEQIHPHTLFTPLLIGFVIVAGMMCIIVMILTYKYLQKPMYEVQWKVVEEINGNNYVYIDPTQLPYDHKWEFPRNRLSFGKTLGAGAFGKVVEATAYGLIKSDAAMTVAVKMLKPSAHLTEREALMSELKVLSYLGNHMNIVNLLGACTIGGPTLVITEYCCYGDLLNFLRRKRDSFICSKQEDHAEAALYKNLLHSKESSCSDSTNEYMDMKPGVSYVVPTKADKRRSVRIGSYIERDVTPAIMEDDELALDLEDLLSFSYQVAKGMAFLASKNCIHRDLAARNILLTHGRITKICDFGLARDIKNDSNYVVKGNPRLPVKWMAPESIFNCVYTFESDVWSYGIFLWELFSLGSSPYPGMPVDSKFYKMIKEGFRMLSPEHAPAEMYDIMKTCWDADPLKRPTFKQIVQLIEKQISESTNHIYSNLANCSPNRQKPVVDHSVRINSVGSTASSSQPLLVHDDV", "assay": "Inhibition of KIT A829P mutant (unknown origin) assessed as remaining activity at 1 uM by Kinome scan method relative to control"}, "[19]": {"molecular_target": "Mitogen-activated protein kinase kinase kinase kinase 1 (Homo sapiens) (UniProt Q92918)", "assay": "Inhibition of HPK1 (unknown origin) assessed as remaining activity at 1 uM by Kinome scan method relative to control"}, "[20]": {"molecular_target": "Epithelial discoidin domain-containing receptor 1 (Homo sapiens) (UniProt Q08345)", "assay": "Inhibition of DDR1 (unknown origin) assessed as remaining activity at 1 uM by Kinome scan method relative to control"}, "[21]": {"molecular_target": "Hepatocyte growth factor receptor (Homo sapiens) (UniProt P08581)", "assay": "Inhibition of MET (unknown origin) assessed as remaining activity at 1 uM by Kinome scan method relative to control"}, "[22]": {"molecular_target": "Cyclin-dependent kinase 14 (Homo sapiens) (UniProt O94921)", "assay": "Inhibition of PFTK1 (unknown origin) assessed as remaining activity at 1 uM by Kinome scan method relative to control"}, "[23]": {"assay": "Acute toxicity in mouse assessed as increase in liver/body weight ratio at 1 mg/kg,ip administrated once a daily for 3 weeks relative to control", "format": "organism-based", "conditions": "in vivo, 504 h", "procedure,_shortened": "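Postnatal mice dosed from 10 days of age with vehicle or 1 mg/kg once per day for 21 days (3 weeks). Vehicle is 0.1% citric acid aqueous solution containing 20% Kolliphor HS 15. Liver sections stained with H&E and by IHC for CK19 and BrdU, with positive cells quantified (n = 3). Liver/body weight ratio recorded (n = 4). Values are means ± SD versus vehicle, Student's t test.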"}, "[24]": {"molecular_target": "Dual specificity mitogen-activated protein kinase kinase 6 (Homo sapiens) (UniProt P52564)", "assay": "Inhibition of MEK6 (unknown origin) assessed as remaining activity at 1 uM by Kinome scan method relative to control"}, "[25]": {"molecular_target": "SNF-related serine/threonine-protein kinase (Homo sapiens) (UniProt Q9NRH2)", "sequence (Q9NRH2 whole entry)": "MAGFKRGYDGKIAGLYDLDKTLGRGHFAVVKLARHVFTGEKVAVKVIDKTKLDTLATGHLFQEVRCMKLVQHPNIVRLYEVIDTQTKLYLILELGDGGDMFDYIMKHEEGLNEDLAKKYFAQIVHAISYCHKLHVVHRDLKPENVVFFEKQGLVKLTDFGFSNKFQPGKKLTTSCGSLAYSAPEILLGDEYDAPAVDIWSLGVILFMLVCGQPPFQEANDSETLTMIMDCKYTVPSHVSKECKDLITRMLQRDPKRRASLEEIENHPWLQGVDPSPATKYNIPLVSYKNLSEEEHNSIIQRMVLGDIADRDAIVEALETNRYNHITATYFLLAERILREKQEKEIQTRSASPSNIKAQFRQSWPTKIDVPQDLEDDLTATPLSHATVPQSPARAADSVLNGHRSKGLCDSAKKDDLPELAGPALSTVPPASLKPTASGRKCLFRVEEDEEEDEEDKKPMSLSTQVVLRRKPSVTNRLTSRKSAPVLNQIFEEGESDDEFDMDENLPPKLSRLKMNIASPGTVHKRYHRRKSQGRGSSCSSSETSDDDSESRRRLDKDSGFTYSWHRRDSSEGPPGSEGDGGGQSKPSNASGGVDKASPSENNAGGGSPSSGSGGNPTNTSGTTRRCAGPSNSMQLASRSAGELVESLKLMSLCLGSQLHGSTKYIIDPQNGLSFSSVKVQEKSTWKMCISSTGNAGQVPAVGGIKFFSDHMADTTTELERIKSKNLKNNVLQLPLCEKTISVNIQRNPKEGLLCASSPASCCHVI", "assay": "Inhibition of SNRK (unknown origin) assessed as remaining activity at 1 uM by Kinome scan method relative to control"}, "[26]": {"tested_on": "Tyrosine-protein kinase ABL1 (Homo sapiens), P00519 [Q252H]", "assay": "Inhibition of ABL1 Q252H mutant (unknown origin) assessed as remaining activity at 1 uM by Kinome scan method relative to control", "procedure,_shortened": "as §1"}, "[27]": {"molecular_target": "Serine/threonine-protein kinase PAK 1 (Homo sapiens) (UniProt Q13153)", "assay": "Inhibition of PAK1 (unknown origin) assessed as remaining activity at 1 uM by Kinome scan method relative to control"}, "[28]": {"molecular_target": "Mitogen-activated protein kinase 12 (Homo sapiens) (UniProt P53778)", "assay": "Inhibition of P38gamma (unknown origin) assessed as remaining activity at 1 uM by Kinome scan method relative to control"}},
  "data": [
    {"smiles": "CN1C(=O)c2sccc2N(C)c2nc(Nc3ccc(S(N)(=O)=O)cc3)ncc21", "values": [
      {"measurement": "Activity", "setting": "[1]", "value": 86, "unit": "%"},
      {"measurement": "Activity", "setting": "[2]", "value": 100, "unit": "%"},
      {"measurement": "Activity", "setting": "[3]", "value": 76, "unit": "%"},
      {"measurement": "Activity", "setting": "[4]", "value": 84, "unit": "%"},
      {"measurement": "Activity", "setting": "[5]", "value": 67, "unit": "%"},
      {"measurement": "Activity", "setting": "[6]", "value": 69, "unit": "%"},
      {"measurement": "Kd", "setting": "[7]", "value": 5, "unit": "nM"},
      {"measurement": "Activity", "setting": "[8]", "value": 82, "unit": "%"},
      {"measurement": "Activity", "setting": "[9]", "value": 96, "unit": "%"},
      {"measurement": "Activity", "setting": "[10]", "value": 84, "unit": "%"},
      {"measurement": "Activity", "setting": "[11]", "value": 39, "unit": "%"},
      {"measurement": "Activity", "setting": "[12]", "value": 60, "unit": "%"},
      {"measurement": "Activity", "setting": "[13]", "value": 100, "unit": "%"},
      {"measurement": "Kd", "setting": "[14]", "value": 77, "unit": "nM"},
      {"measurement": "Kd", "setting": "[15]", "value": 19, "unit": "nM"},
      {"measurement": "Activity", "setting": "[16]", "value": 100, "unit": "%"},
      {"measurement": "Activity", "setting": "[17]", "value": 100, "unit": "%"},
      {"measurement": "Activity", "setting": "[18]", "value": 91, "unit": "%"},
      {"measurement": "Activity", "setting": "[19]", "value": 79, "unit": "%"},
      {"measurement": "Activity", "setting": "[20]", "value": 63, "unit": "%"},
      {"measurement": "Activity", "setting": "[21]", "value": 100, "unit": "%"},
      {"measurement": "Activity", "setting": "[22]", "value": 100, "unit": "%"},
      {"measurement": "Activity", "setting": "[23]", "value": 15, "unit": "%"},
      {"measurement": "Activity", "setting": "[24]", "value": 100, "unit": "%"},
      {"measurement": "Activity", "setting": "[25]", "value": 100, "unit": "%"},
      {"measurement": "Activity", "setting": "[26]", "value": 15, "unit": "%"},
      {"measurement": "Activity", "setting": "[27]", "value": 100, "unit": "%"},
      {"measurement": "Activity", "setting": "[28]", "value": 48, "unit": "%"}
    ]}
  ]
}
